The source made the active and inactive calls. The calls are words filed in the database; no cut-off is given here.
Columns and labels:
[1] = target: Glutamate NMDA receptor; GRIN1/GRIN2B (Homo sapiens, UniProt Q05586+Q13224); assay: Inhibition of NMDA-evoked increased intracellular [Ca2+] in cells expressing NR1/NR2B receptor; format: cell-based
[2] = target: Glutamate [NMDA] receptor; assay: Inhibition of [3H]-Ro-25-6981 binding to NMDA receptor; format: protein-complex assay
[3] = system: Mus musculus; assay: In vivo analgesic activity was tested using formalin test in mouse upon p.o. administration; format: functional; settings: po
Method in brief: (§1)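 Mice were pretreated orally with the compound suspended in 5% Tween-80, then given formalin into the hindpaw. Licking was counted 20–25 min after the formalin injection. Percentage inhibition was calculated for each dose, and the dose giving a half-maximal effect (ED50) was determined.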

[4] = system: Mus musculus; assay: In vivo analgesic activity was tested using formalin test in mouse upon p.o. administration; IA is inactive; format: functional, organism-based; method in brief: as §1
[5] = system: Mus musculus; assay: In vivo analgesic activity was tested using formalin test in mouse upon i.p. administration; format: functional; settings: ip
Method in brief: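 Mice were pretreated intraperitoneally before formalin injection into the hindpaw. Licking behaviour was counted 20–25 min after the formalin injection. Percentage inhibition was calculated per dose, and the ED50 (the dose producing a half-maximal effect) was derived.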

[6] = system: Mus musculus; assay: In vivo analgesic activity was tested using formalin test in mouse upon s.c. administration; format: functional; settings: sc

Chain of Glutamate NMDA receptor; GRIN1/GRIN2B (Q13224 whole entry, other chains not shown): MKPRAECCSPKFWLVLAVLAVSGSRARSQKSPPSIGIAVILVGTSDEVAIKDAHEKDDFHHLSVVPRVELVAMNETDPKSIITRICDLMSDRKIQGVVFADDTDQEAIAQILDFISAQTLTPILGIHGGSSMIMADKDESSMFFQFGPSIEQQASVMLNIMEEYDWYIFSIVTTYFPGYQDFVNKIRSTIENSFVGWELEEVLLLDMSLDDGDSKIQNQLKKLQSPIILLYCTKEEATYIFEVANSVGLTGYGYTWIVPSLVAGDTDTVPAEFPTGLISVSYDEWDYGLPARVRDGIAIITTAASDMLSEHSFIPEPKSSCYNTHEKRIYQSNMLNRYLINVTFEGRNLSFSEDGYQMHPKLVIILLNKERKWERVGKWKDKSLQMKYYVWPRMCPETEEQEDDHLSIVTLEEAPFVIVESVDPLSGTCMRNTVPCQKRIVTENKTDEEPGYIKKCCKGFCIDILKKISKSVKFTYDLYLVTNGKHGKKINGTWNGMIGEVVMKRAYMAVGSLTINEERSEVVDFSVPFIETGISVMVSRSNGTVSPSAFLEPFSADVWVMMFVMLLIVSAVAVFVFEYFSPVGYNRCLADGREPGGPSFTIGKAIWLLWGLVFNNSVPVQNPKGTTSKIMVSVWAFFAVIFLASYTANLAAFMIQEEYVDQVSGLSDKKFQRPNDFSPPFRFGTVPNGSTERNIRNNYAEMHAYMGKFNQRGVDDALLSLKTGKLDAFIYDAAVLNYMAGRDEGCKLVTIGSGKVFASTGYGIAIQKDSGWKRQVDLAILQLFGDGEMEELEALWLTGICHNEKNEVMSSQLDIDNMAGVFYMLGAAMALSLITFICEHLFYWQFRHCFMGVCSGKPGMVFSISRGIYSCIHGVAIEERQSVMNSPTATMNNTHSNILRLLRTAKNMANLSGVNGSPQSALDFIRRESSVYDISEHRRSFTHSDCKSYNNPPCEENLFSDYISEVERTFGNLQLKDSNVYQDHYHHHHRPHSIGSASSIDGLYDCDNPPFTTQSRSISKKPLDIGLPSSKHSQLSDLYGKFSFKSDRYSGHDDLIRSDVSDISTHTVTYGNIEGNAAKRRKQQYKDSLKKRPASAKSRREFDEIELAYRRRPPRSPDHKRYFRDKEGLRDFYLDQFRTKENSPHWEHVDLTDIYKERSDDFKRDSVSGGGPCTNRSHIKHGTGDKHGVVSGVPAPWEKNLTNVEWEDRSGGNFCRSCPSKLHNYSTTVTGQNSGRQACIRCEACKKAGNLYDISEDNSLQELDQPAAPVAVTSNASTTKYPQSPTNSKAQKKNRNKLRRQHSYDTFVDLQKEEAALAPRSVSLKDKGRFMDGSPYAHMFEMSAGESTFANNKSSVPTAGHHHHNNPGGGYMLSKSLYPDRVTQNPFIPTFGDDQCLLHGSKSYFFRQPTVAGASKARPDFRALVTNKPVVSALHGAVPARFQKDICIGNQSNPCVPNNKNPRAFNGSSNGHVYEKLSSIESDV

IC50 [1] | IC50 [2] | Structure (SMILES) | ED50 [3] | ED50 [4] | ED50 [5] | ED50 [6]
4 nM | 6 nM | O=C(Nc1ccc2[nH]c(=O)oc2c1)C(=O)N1CCC(Cc2ccc(F)cc2)CC1 [RADIPRODIL] | 7.7 mg/kg |  |  | 
9 nM | 17 nM | O=C(Nc1ccc2[nH]c(=O)sc2c1)C(=O)N1CCC(Cc2ccccc2)CC1 | 0.4 mg/kg |  |  | 
15 nM | 54 nM | Cc1ccc(CC2CCN(C(=O)C(=O)Nc3ccc4c(c3)CC(=O)N4)CC2)cc1 | 0.5 mg/kg |  |  | 
18 nM | 17 nM | Cc1ccc(CC2CCN(C(=O)C(=O)Nc3ccc4c(c3)OCC(=O)N4)CC2)cc1 | 10 mg/kg |  |  | 
3 nM | 8 nM | O=C(Nc1ccc2[nH]c(=O)oc2c1)C(=O)N1CCC(Cc2ccccc2)CC1 | 0.9 mg/kg |  |  | 
2 nM | 5 nM | O=C(Nc1ccc2[nH]c(=O)[nH]c2c1)C(=O)N1CCC(Cc2ccc(F)cc2)CC1 | > 20 mg/kg |  |  | 
29 nM | 139 nM | O=C1Nc2ccc(NC(=O)C(=O)N3CCC(Cc4ccccc4)CC3)cc2CO1 | < 0.1 mg/kg |  |  | 
6 nM | 4 nM | O=C(Nc1ccc2[nH]c(=O)[nH]c2c1)C(=O)N1CCC(Cc2ccccc2)CC1 | 14 mg/kg |  |  | 

Second part, the molecule before the results:

Structure (SMILES) | IC50 [1] | IC50 [2] | ED50 [3] | ED50 [4] | ED50 [5] | ED50 [6]
O=C(CCN1CCC(Cc2ccc(F)cc2)CC1)c1ccc2nc(O)oc2c1 | 48 nM | 8 nM | 3.7 mg/kg |  |  | 
O=C(c1cc2cc(O)ccc2[nH]1)N1CCC(Cc2ccccc2)CC1 | 42 nM |  | 1.4 mg/kg |  |  | 
Cc1ccc(OC2CCN(C(=O)C(=O)Nc3ccc4[nH]c(=O)sc4c3)CC2)cc1 | 8 nM | 17 nM | 0.2 mg/kg |  |  | 
C[C@@H](CN1CCC(Cc2ccccc2)CC1)[C@@H](O)c1ccc(O)cc1 |  |  |  | inactive | 5.1 mg/kg | 
Cc1ccc(OC2CCN(C(=O)C(=O)Nc3ccc4nc(S)[nH]c4c3)CC2)cc1 | 10 nM | 131 nM | > 20 mg/kg |  |  | 
O=C(Nc1ccc(O)cc1)C(=O)N1CCC(Cc2ccccc2)CC1 | 31 nM | 16 nM | 9.4 mg/kg |  |  | 
C[C@@H]([C@@H](O)c1ccc(O)cc1)N1CCC(O)(c2ccccc2)CC1 [TRAXOPRODIL] |  |  | > 20 mg/kg |  |  | > 20 mg/kg
O=c1[nH]c2ccc([S+]([O-])CCN3CCC(Cc4ccc(F)cc4)CC3)cc2o1 (configuration not stated) [BESONPRODIL] |  |  | 2.4 mg/kg |  |  | 
O=C(Nc1ccc2[nH]c(=O)[nH]c2c1)C(=O)N1CCC(Oc2ccc(Cl)cc2)CC1 | 8 nM | 26 nM | > 20 mg/kg |  |  | 
Cc1ccc(CC2(O)CCN(CCOc3ccc(O)cc3)CC2)cc1 | 5 nM |  |  | inactive | 5.9 mg/kg | 
O=C(Nc1ccc2[nH]c(=O)oc2c1)C(=O)N1CCC(Oc2ccc(Cl)cc2)CC1 | 7 nM | 40 nM | 4.4 mg/kg |  |  | 
